Where a chain is given by its changes, count along the chain named. The source made the active and inactive calls. The calls are words filed in the database; no cut-off is given here.
How the values were obtained:
[1] = target: T1, Renin (Macaca fascicularis, UniProt Q6DLS0); assay: Inhibition of renin in cynomolgus monkey plasma after 1 hr by RIA
T1 sequence (Q6DLS0 whole entry): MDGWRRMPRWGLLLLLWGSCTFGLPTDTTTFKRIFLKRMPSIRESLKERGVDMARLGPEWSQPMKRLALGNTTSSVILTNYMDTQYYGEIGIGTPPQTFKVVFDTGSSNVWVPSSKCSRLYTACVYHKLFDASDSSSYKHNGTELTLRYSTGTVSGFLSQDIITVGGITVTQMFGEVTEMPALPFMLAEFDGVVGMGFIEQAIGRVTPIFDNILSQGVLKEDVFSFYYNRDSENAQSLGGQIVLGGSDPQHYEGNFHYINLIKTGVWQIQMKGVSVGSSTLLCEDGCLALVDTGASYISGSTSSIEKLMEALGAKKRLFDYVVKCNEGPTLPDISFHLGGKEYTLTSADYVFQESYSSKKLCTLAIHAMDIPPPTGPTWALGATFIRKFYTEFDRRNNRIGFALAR
In short: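 Pooled mixed-gender EDTA cynomolgus monkey plasma with pH adjusting solution and Inhibitor A, compound in 1% DMSO final, incubated 1 h at 37 °C. Angiotensin I by competitive RIA; uninhibited and 4 °C controls define % inhibition; IC50 from four-parameter fit; ratio is compound IC50 over aliskiren IC50 in same plasma batch; ≥2 replicates.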

[2] = target: T2, Renin (Homo sapiens, UniProt P00797); assay: Inhibition of human recombinant renin using Arg-Glu(EDANS)-Ile-His-Pro-Phe-His-Leu-Val-Ile-His-Thr-Lys (DABCYL)-Arg as substrate incubated for 10 mins prior to substrate addition measured after 90 mins by fluorescence assay
T2 sequence (P00797 whole entry): T1 sequence (Q6DLS0 whole entry) with A68T, L214I, A235S
In short: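 Trypsin-activated recombinant human renin in 50 mM Tris-HCl pH 7.9, 100 mM NaCl, preincubated with compound 10 min at room temperature; FRET substrate Arg-Glu(EDANS)…Lys(DABCYL)-Arg added, 90 min at 37 °C.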

[3] = test system: Cynomolgus monkey; assay: Inhibition of renin in furosemide pretreated cynomolgus monkey assessed as reduction in mean arterial blood pressure at 1 to 10 mg/kg, po up to 24 hrs; type: functional, organism-based; conditions: Macaca fascicularis
In short: (§1)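 Conscious freely moving telemetered cynomolgus monkeys (n = 6), furosemide 5 mg/kg/day im for 3 days before dosing; fasted from morning, fed ≥8 h post-dose. Oral 1, 3, 10 mg/kg or 1% methylcellulose, crossover design; arterial pressure recorded from −3 to 24 h; hourly mean MAP; mean ± SEM.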

[4] = test system: Cynomolgus monkey; assay: Inhibition of renin in po dosed furosemide pretreated cynomolgus monkey assessed as reduction in mean arterial blood pressure; type: functional, organism-based; conditions: Macaca fascicularis; in short: as §1
[5] = Plasma concentration cynomolgus monkey at 1000 mg/kg, po after 4 hrs; type: ADME, organism-based, Macaca fascicularis; parameters: dose 1000 mg/kg, route oral
[6] = Plasma concentration in beagle dog at 0.5 mg/kg/min, iv after 30 mins; type: ADME, organism-based, Canis lupus familiaris; parameters: route intravenous
In short: (§2)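 Anesthetized dogs; after ECG parameters stabilized, compound infused iv continuously at 0.5 mg/kg/min for 1 h. ECG changes at 30 min as % change from baseline; 2 mL blood drawn from left femoral artery for plasma drug concentration.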

[7] = test system: Canis familiaris; assay: Cardiotoxicity in anesthetized beagle dog assessed as change in […] at 0.5 mg/kg/min, iv after 30 mins relative to baseline; type: toxicity, organism-based, Canis lupus familiaris; parameters: route intravenous; conditions: in vivo, 0.5 h; in short: as §2
[8] = test system: Oryctolagus cuniculus; assay: Cardiotoxicity in anesthetized New Zealand White rabbit assessed as change in QTc interval at 1 mg/kg/min, iv after 10 mins relative to baseline; type: toxicity, organism-based; parameters: route intravenous; conditions: in vivo
In short: (§3)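 Female NZW rabbits anesthetized with ketamine 35 mg/kg ip plus xylazine 5 mg/kg ip, tracheotomized, ventilated with room air. ECG and systemic pressure monitored; HR, PR, QRS, QT, QTc quantified. After stabilization, continuous iv infusion 1 mg/kg/min for 1 h; values at 10 min as % change from baseline.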

[9] = test system: Oryctolagus cuniculus; assay: Cardiotoxicity in anesthetized New Zealand White rabbit assessed as change in QRS width at 1 mg/kg/min, iv after 10 mins relative to baseline; type: toxicity, organism-based; parameters: route intravenous; conditions: in vivo; in short: as §3
[10] = test system: Oryctolagus cuniculus; assay: Cardiotoxicity in anesthetized New Zealand White rabbit assessed as change in […] at 1 mg/kg/min, iv after 10 mins relative to baseline; type: toxicity, organism-based; parameters: route intravenous; conditions: in vivo; in short: as §3
[11] = test system: Heart; assay: Cardiotoxicity in New Zealand White rabbit heart assessed as change in […] at 100 uM after 20 mins relative to baseline; type: toxicity, tissue-based, Oryctolagus cuniculus
In short: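 Isolated Langendorff-perfused hearts from female NZW rabbits anesthetized with thiopental 30 mg/kg iv; heart excised into chilled Krebs-Henseleit solution. After parameters stabilized, compound perfused at 10, 30 and 100 µM for 20 min; ECG changes expressed as % change from baseline.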

[12] = target: Voltage-gated inwardly rectifying potassium channel KCNH2 (Homo sapiens, UniProt Q12809); assay: Inhibition of human ERG channel expressed in CHOK1 cells at 100 uM after 5 mins by patch clamp technique; type: cell-based; conditions: cho-k1, 5 min
In short: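 CHO-K1 cells stably expressing hERG; automated patch clamp. Holding −80 mV, step to +50 mV for 2 s, then −40 mV for 2 s; tail peak current measured. Compound incubated 5 min.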

[13] = target: CYP3A4 (Homo sapiens, UniProt P08684); assay: Inhibition of CYP3A4 in human liver microsomes assessed as residual activity at 100 uM by LC/MS analysis; type: ADME, Microsome; conditions: read-out: Activity
[14] = test system: Rattus norvegicus; assay: Cardiotoxicity in Sprague-Dawley rat electrophysiology model assessed as QRS complex abnormalities at 10 mg/kg, iv by ECG analysis; type: toxicity, organism-based; parameters: dose 10 mg/kg, route intravenous; conditions: in vivo
In short: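 Male Sprague-Dawley rats anesthetized with inactin 100 mg/kg ip; surface lead II ECG recorded continuously. Compounds given as iv bolus via right jugular vein catheter after stabilization; QRS complex abnormality scored as no, moderate or severe change; n = 2 at 10 mg/kg.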

[15] = target: T3, Renin (Macaca fascicularis) (UniProt Q6DLS0); assay: Ratio of compound IC50 to aliskiren IC50 for renin in cynomolgus monkey plasma
T3 sequence (whole entry): T1 sequence (Q6DLS0 whole entry)

[16] = test system: Cynomolgus monkey; assay: Cardiotoxicity in conscious cynomolgus monkey assessed as change in QRS width at 1000 mg/kg, po after 4 hrs relative to baseline; conditions: in vivo
[17] = test system: Cynomolgus monkey; assay: Cardiotoxicity in conscious cynomolgus monkey assessed as change in QTc interval at 1000 mg/kg, po after 4 hrs relative to baseline; conditions: in vivo

Chain of CYP3A4 (P08684 whole entry): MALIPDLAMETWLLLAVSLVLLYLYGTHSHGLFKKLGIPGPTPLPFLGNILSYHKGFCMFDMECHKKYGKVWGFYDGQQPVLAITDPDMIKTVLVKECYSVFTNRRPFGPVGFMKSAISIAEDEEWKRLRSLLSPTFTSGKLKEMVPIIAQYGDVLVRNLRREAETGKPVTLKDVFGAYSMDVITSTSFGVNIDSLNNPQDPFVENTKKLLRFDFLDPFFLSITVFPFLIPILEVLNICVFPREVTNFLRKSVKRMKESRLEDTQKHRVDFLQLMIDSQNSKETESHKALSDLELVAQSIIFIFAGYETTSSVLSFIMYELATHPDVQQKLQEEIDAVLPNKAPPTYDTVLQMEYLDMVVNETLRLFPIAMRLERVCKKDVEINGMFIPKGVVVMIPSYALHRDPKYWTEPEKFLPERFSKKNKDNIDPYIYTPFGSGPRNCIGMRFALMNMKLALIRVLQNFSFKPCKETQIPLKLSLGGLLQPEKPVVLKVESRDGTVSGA
Chain of Voltage-gated inwardly rectifying potassium channel KCNH2 (Q12809 whole entry): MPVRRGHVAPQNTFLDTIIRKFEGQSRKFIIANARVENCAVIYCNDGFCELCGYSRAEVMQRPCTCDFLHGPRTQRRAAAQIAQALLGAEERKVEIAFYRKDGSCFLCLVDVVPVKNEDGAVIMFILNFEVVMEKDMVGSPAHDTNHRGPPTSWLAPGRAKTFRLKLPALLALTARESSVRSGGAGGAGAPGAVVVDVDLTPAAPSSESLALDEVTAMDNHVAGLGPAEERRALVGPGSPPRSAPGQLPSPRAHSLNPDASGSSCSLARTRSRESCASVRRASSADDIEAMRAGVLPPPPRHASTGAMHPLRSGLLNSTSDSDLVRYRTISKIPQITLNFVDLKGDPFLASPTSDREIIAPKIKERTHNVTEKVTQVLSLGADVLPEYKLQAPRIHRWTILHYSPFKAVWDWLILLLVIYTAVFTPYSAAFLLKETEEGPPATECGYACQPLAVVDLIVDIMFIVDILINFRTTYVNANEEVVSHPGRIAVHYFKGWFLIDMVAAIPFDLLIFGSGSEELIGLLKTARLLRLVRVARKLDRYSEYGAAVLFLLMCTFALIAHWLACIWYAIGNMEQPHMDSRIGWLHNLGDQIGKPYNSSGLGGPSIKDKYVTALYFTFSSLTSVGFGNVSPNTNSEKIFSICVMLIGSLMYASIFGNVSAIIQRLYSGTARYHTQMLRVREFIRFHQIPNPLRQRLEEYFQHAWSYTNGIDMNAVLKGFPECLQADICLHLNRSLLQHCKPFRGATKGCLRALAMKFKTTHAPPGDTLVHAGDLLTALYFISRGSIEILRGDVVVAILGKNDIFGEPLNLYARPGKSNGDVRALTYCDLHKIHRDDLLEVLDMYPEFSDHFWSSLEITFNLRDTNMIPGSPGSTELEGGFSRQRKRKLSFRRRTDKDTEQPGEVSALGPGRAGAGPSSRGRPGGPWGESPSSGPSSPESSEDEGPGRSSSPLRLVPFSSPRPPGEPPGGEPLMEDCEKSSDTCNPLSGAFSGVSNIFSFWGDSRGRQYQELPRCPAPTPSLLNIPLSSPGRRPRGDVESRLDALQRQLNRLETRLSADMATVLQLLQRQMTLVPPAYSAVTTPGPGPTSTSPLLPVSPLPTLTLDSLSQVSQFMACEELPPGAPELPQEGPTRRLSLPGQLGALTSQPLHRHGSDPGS

CC[C@H](C[C@H](O)[C@@H](N)CN1CC(=O)N(c2ccccc2Cl)CC1(C)C)C(=O)N[C@H]1C2CC3CC1C[C@](O)(C3)C2.O=C(O)/C=C/C(=O)O
IC50 [1]: 6.3 nM
IC50 [2]: 0.9 nM
inhibition [3]: Active
inhibition [4]: Dose-dependent effect
concentration at 4 h [5]: 5400 ng/mL
concentration at 0.5 h [6]: 38100 ng/mL
Activity [7]: -1.5%
Activity [8]: 2.7%
Activity [9]: -1.3%
Activity [10]: -1.3%
Activity [11]: 1.7%
inhibition (INH) [12]: Not Active
activity at 100 µM [13]: 77.9%
Activity [14]: Non-toxic
Ratio IC50 [15]: 0.8
Activity [16]: -7.6%
Activity [17]: -0.4%
